Shown are actives, neighbours in structure and some others; about 2.4% of the full set was active somewhere.
Scp-1 inhibitor: inhibitors of human Scp-1 phosphatase; Q9GZU7; Recombinant Scp1, phosphopeptide, malachite green phosphate absorbance; inhibition, % at 20 µM; 340,000 tested, 0.88% active; AID 493091;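 active means inhibition above about 50% at 20 µM, limit read from the data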
Target sequence (Q9GZU7 76-261 limits assumed): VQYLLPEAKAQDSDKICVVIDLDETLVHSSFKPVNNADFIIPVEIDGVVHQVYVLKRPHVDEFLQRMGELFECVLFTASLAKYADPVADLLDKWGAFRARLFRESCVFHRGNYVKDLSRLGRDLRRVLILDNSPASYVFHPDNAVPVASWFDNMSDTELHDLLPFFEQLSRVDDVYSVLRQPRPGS
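Test system: SCP-1 catalytic domain; Buffer or medium: Acidic Tris acetate buffer with magnesium and detergent; Also added: Phosphorylated 17-residue peptide substrate; Compound: single 20 µM dose, 1% DMSO; Schedule: enzyme reaction 45 min at room temperature, colour 5 min, stabilisation 30 min; Signal: Phosphate-binding colour reagent, absorbance read at 630 nm.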
DNMT1 block: blocks human DNA methyltransferase DNMT1. P26358. DNMT1 molecular beacon, Hinp1I cleavage, fluorescence. inhibition (reported as % activation of signal), % at 10 µM. 360,000 tested, 0.83% active; in the data active means inhibition above about 50%
LMPTP block: LMPTP (human) inhibition | P24666 | recombinant LMPTP-A, OMFP fluorogenic substrate, fluorescence intensity | inhibition, % at 20 µM | 360,000 tested, 0.22% active | AID 651560;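 active means compounds that cut the enzyme signal by at least half of the control window in the single-dose screen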
Target sequence (P24666 whole entry, looked up): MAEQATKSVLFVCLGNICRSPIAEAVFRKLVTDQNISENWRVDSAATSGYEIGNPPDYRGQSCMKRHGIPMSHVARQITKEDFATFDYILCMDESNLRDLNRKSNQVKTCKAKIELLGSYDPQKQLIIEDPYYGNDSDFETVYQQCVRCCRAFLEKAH
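Material: LMPTP-A; amount: 0.625 nM enzyme; doses: single 20 µM dose; times: reaction 50 min, room temperature, dark; technique: fluorescence intensity of OMFP turnover product; benchmarks: no-enzyme and uninhibited controls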
SUMO1-SIM PPI: alters human SUMO1 binding to SIM partners; P63165; SUMO1 binding to a labelled peptide, TR-FRET, 1 h; inhibition, % at 20 µM; 360,000 tested, 0.33% active; AID 602429; in the data active means inhibition above about 37%
Target sequence (P63165 whole entry, looked up): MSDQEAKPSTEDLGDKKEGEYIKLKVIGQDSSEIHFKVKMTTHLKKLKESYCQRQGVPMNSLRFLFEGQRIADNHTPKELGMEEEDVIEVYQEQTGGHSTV
STEP inh: STEP (human) phosphatase inhibition. 360,000 tested, 0.25% active. AID 588621. inhibition, % at 20 µM. recombinant STEP, OMFP fluorogenic substrate, fluorescence;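 active means inhibition at 20 µM, scaled per plate between control wells, above about 37%, limit read from the data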
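System: STEP phosphatase, cell-free reaction; Buffer or medium: Bis-Tris pH 6.0 buffer with DTT, detergent; Incubation: 20 min at room temperature, dark; Measured by: fluorescence, 480/540 nm.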
NadD inh: inhibitors of Staphylococcus aureus NadD; purified NadD enzyme, colorimetric absorbance read-out; inhibition, % at 20 µM; 360,000 tested, 0.78% active; in the data active means inhibition above about 26%
DNMT1 inh conf: confirmation of human DNMT1 inhibitors. DNMT1 molecular beacon HinP1I cleavage, fluorescence. shares compounds with DNMT1 block. 2,300 tested, 8% active. inhibition, % at 10 µM;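 active means average inhibition of at least 30% in the single-concentration confirmation test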
Beacon interf: counter-screen for DNMT1 inhibitors: spectral interference. shares compounds with DNMT1 block. DNMT1 molecular beacon spectral interference counterscreen, fluorescence 485/520. activation (fluorescence interference), % at 10 µM. 2,300 tested, 1% active. AID 602387;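 active means activation of at least 30% at 10 µM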;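 further: DNMT1 catalytic domain with a HinP1I cleavage step and a FAM/dabcyl DNA beacon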
Hits are given with their value; 0 = inactive; - = no result given.

SMILES | Scp-1 inhibitor | DNMT1 block | LMPTP block | SUMO1-SIM PPI | STEP inh | NadD inh | DNMT1 inh conf | Beacon interf
O=C(CCN1C(=O)/C(=C/c2cccc(Br)c2)SC1=S)NNC(=O)c1cccnc1 | 0 | 71.4 | 0 | 0 | 0 | 0 | 0 | 0
O=C(/C=C/[C@H]1O[C@@H](n2ccc(=O)[nH]c2=O)[C@H](O)[C@@H]1O)NCCc1cccs1 | - | 0 | 0 | 0 | 0 | 0 | - | -
COc1ccc(-c2cc(C(=O)Nc3cc(Cl)ccc3O)no2)cc1 | 0 | 54 | 66 | 0 | 0 | 0 | 0 | 0
Cn1c(O)c(N=NC(=O)c2ccccc2O)c2ccccc21 | 0 | 0 | 0 | 0 | 0 | 0 | - | -
COc1ccc2[nH]c(=O)c(CN(Cc3nnnn3Cc3ccc(F)cc3)CC3CCCO3)cc2c1 (stereo unspecified) | 0 | 0 | 0 | 0 | 0 | 0 | - | -
CC1CCN(C(=O)Cn2cc([N+](=O)[O-])ccc2=O)c2ccccc2S1 (stereo unspecified) | 0 | 0 | 0 | 0 | 0 | 0 | - | -
Cc1cc(C)cc(Nc2nc3c(S(=O)(=O)c4ccccc4)nnn3c3ccccc23)c1 | 0 | 54 | 0 | 0 | 0 | 0 | 0 | 0
COc1ccc(S(=O)(=O)Nc2ccc(S(=O)(=O)Nc3cc(C)nc(C)n3)cc2)cc1OC | 0 | 75.7 | 0 | 0 | 0 | 0 | 0 | 0
COC(=O)c1sccc1NC(=O)Cc1ccc(OC)cc1 | 0 | 92 | 0 | 0 | 0 | 0 | 0 | 0
CC(C)Oc1ccc(S(=O)(=O)N2CCOCC2)cc1NC(=O)Cc1c(F)cccc1Cl | 0 | 89.5 | 0 | 0 | 0 | 0 | 0 | 0
CCCn1c(N)c(NCCN2CCOCC2)c(=O)n(CC(=O)NCc2ccccc2)c1=O | 0 | 86.1 | 0 | 0 | 0 | 0 | 0 | 0
COc1cc2c(cc1NC(=O)CSc1ccccc1)oc1ccccc12 | 0 | 0 | 0 | 0 | 0 | 0 | - | -
Cc1c(NC(=O)C(C)Oc2ccccc2F)c(=O)n(-c2ccccc2)n1C (stereo unspecified) | 0 | 0 | 0 | 0 | 0 | 0 | - | -
N#C/C(=C\c1c(N2CCC(C(N)=O)CC2)nc2ccccn2c1=O)C(=O)NCc1ccco1 | 0 | 64.0 | 0 | 0 | 0 | 0 | 0 | 0
Cc1ccc(CNC(=O)c2ccc(CNc3c(N4CCCC4)c(=O)c3=O)cc2)cc1 | 0 | 0 | 0 | 0 | 0 | 0 | - | -
O=C(O)c1cc([N+](=O)[O-])ccc1-c1ccc([N+](=O)[O-])cc1C(=O)O | - | 60.8 | 0 | 0 | 0 | 0 | 0 | 0
CCOC(=O)C1=C(c2ccccc2)N=c2s/c(=C\c3ccco3)c(=O)n2C1c1cccs1 (stereo unspecified) | 0 | 58.1 | 0 | 0 | 0 | 0 | 0 | 0
O=C(/C=C/[C@H]1O[C@@H](n2ccc(=O)[nH]c2=O)[C@H](O)[C@@H]1O)NCCCc1ccccc1 | - | 79.5 | 0 | 0 | 0 | 0 | 0 | 0
NC(=O)C1CCN(C(=O)C2CCN(S(=O)(=O)c3ccccc3)CC2)CC1 | 0 | 81.0 | 0 | 0 | 0 | 0 | 0 | 0
CC1Sc2ccc(C(=O)N(CCc3ccccc3)Cc3ccccc3)cc2NC1=O (stereo unspecified) | - | 82.9 | 0 | 0 | 0 | 0 | 0 | 0
Cc1occc1-c1nnc(SCC(=O)NC(C)(C)C)n1CC(C)C | 0 | 0 | 0 | 0 | 0 | 0 | - | -
Cc1cc(C)cc(-n2nnnc2SCC(=O)N2CCOCC2)c1 | 0 | 79 | 0 | 0 | 0 | 0 | 0 | 0
O=C1c2ccccc2-c2c1c1ccccc1c(=O)n2-c1ccccc1 | 0 | 0 | 0 | 0 | 0 | 0 | 0 | 0
O=C(O)c1ccc(-c2ccc(/C=C3\NC(=O)N(Cc4ccc(Cl)cc4)C3=O)o2)cc1 | 0 | 0 | 0 | 0 | 0 | 0 | - | -
Cc1ccc(CN2C(=O)CCC2C(=O)NCc2ccc3c(c2)OCO3)cc1 (stereo unspecified) | 0 | 90.7 | 0 | 0 | 0 | 0 | 0 | 0
SMILES | Scp-1 inhibitor | DNMT1 block | LMPTP block | SUMO1-SIM PPI | STEP inh | NadD inh | DNMT1 inh conf | Beacon interf
O=C(N/N=C/c1ccco1)C1CC(=O)N(c2ccccc2)C1 (stereo unspecified) | 0 | 0 | 0 | 0 | 0 | 0 | - | -
CCOc1ccc(C(=O)c2cc3ccc(O)cc3oc2=O)cc1 | 0 | 0 | 0 | 0 | 0 | 0 | - | -
COc1cc2c(cc1NC(=O)Nc1ccc(F)cc1)oc1ccccc12 | 0 | 83.0 | 0 | 0 | 0 | 0 | 0 | 0
COc1ccccc1CCNC(C)CCc1ccc(O)cc1 (stereo unspecified) | 0 | 68 | 0 | 0 | 0 | 0 | 0 | 0
COc1cc(C(=O)Cc2nc3ccccc3n2C)cc(OC)c1OC | 0 | 0 | 0 | 0 | 0 | 0 | - | -
CC12CCC3c4ccc(O)c([N+](=O)[O-])c4CCC3C1CCC2=O (stereo unspecified) | - | 78.3 | 0 | 0 | 0 | 0 | 0 | 0
Cc1cccc(S(=O)(=O)NCCc2ccccc2)c1 | 0 | 0 | 0 | 0 | 0 | 0 | - | -
C/C(N)=C(/C#N)C(=O)CSc1ncnc2ccccc12 | 0 | 0 | 0 | 0 | 0 | 0 | - | -
Cc1ccc(S(=O)(=O)NCc2ccccc2)cc1C(=O)NC1CCCCC1 | 0 | 0 | 0 | 0 | 0 | 0 | - | -
CSc1nnc2c3cc(C)ccc3n(Cc3ccccc3)c2n1 | 0 | 77 | 0 | 0 | 0 | 0 | 0 | 0
COc1cc(/C=C2\SC(=S)N(NC(=O)c3cccc(O)c3)C2=O)ccc1O | 0 | 0 | 0 | 0 | 0 | 0 | - | -
COc1ccc(OCCC(=O)OCC(=O)NC2CCCCCCC2)cc1 | 0 | 0 | 0 | 0 | 0 | 0 | - | -
Cc1nn(-c2ccccc2)c2nc(-c3ccco3)cc(C(=O)O)c12 | 0 | 61.0 | 0 | 0 | 0 | 0 | 0 | 0
Cc1cnn(-c2cc(N/N=C/c3ccc(F)cc3)ncn2)c1 | 0 | 60 | 0 | 0 | 0 | 0 | 0 | 0
CN(C)S(=O)(=O)c1ccc(C(=O)Nc2nnc(SCc3cccc4ccccc34)s2)cc1 | 0 | 0 | 0 | 0 | 0 | 0 | - | -
Cc1n[nH]c(=S)n1-c1cccc(Cl)c1 | 0 | 0 | 0 | 0 | 0 | 0 | - | -
CCOC(=O)C1=C(C)N=c2s/c(=C/c3ccc(OCC(=O)O)cc3)c(=O)n2C1c1ccc(F)cc1 (stereo unspecified) | 0 | 0 | 0 | 0 | 0 | 0 | - | -
Cc1cccc(NC(=S)NC(=O)/C=C/c2ccco2)c1 | 0 | 0 | 0 | 0 | 0 | 0 | - | -
Cc1cc(=O)c(C(=O)Nc2cccc(N3CCCC3=O)c2)nn1-c1ccccc1F | 0 | 84.7 | 0 | 0 | 0 | 0 | 0 | 0
CCN(CC(=O)Nc1c(F)cccc1F)C(=O)C1CCN(c2ncnc3sc(C)c(C)c23)CC1 | 0 | 0 | 0 | 0 | 0 | 0 | - | -
Cc1n[nH]c(=O)nc1N/N=C/c1ccc(O)c([N+](=O)[O-])c1 | 0 | 72.9 | 0 | 0 | 0 | 0 | 0 | 0
COc1ccc2[nH]c(C(=O)NCc3ccccc3)c(C)c2c1 | 0 | 69.7 | 0 | 0 | 0 | 0 | 0 | 0
CCCCCOc1ccc(/C=c2\sc3nc(=O)c(-c4ccccc4)nn3c2=O)cc1OC | 0 | 0 | 0 | 0 | 0 | 0 | - | -
COc1ccc(Cn2c(CCC(=O)Nc3ccc(C)cc3)nc3cccnc32)cc1 | 0 | 0 | 0 | 0 | 0 | 0 | - | -
